Activity calls are given as the source filed them. The rule behind the calls is not given here.
How the values were obtained:
L02 = experiment: Cytotoxicity against human L02 cells assessed as survival rate at 100 uM incubated for 24 hrs by MTT assay; format: functional
Procedure, shortened: (§1)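 Cells seeded at 1 × 10⁴/well in DMEM with 10% FBS and left overnight, then given compound (DMSO stock diluted in DMEM) for 24 h at 37 °C. MTT added for 4 h, formazan dissolved in DMSO, absorbance read at 492 nm. Viability taken as OD treated/OD DMEM × 100%; IC50 from three independent experiments, mean SD.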

HepG2 [1] = experiment: Cytotoxicity against human HepG2 cells assessed as reduction in cell viability incubated for 24 hrs by MTT assay; format: functional, cell-based; conditions: HepG2, 24 h; procedure, shortened: as §1
PC-12 [2] = experiment: Cytotoxicity against rat PC-12 cells assessed as reduction in cell viability incubated for 24 hrs by MTT assay; format: functional, cell-based; conditions: PC-12, 24 h; procedure, shortened: as §1
BV-2 [3] = experiment: Cytotoxicity against mouse BV-2 cells assessed as survival rate at 100 uM incubated for 24 hrs by MTT assay; format: functional; procedure, shortened: as §1
SH-SY5Y [4] = experiment: Cytotoxicity against human SH-SY5Y cells assessed as reduction in cell viability incubated for 24 hrs by MTT assay; format: functional, cell-based; procedure, shortened: as §1
Mus musculus [5] = experiment: Anti-alzheimer activity in amyloid beta(1 to 42)-induced ICR mouse model of cognitive impairment assessed as enhanced alternation performance by measuring total number of arm entries at 15 mg/kg, ig administered at days 2 to 14 and measured on day 15 by Y-maze test; format: functional
Procedure, shortened: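 Oligomerized Aβ1-42 (10 μg per mouse, icv) given on day 1; saline icv for sham. Dosing 15 mg/kg ig on days 2−14 (donepezil as positive control), n = 8. Spontaneous alternation read on day 15 in a three-arm grey PVC Y maze, arms at 120°. Mean SD.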

SH-SY5Y [6] = experiment: Cytotoxicity against human SH-SY5Y cells assessed as survival rate at 100 uM incubated for 24 hrs by MTT assay; format: functional; procedure, shortened: as §1
[7] = Hepatotoxicity in ICR mouse assessed as change in aspartate aminotransferase activity at 1 g/kg, ig administered daily for 14 days measured upto 36 hrs post-administration; format: toxicity; conditions: in vivo, po, 1000 mg/kg, 336 h, time 14 day
Procedure, shortened: (§2)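 Heparinized serum from ICR mice taken at 8, 22 and 36 h after oral compound or saline control; AST and ALT activities measured.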

SH-SY5Y [8] = experiment: Neuroprotective activity against amyloid beta (1 to 42)-induced cytotoxicity in human SH-SY5Y cells at 2.5 uM pretreated for 2 hrs followed by amyloid beta (1 to 42) stimulation and measured after 24 hrs by MTT assay; format: functional, cell-based; conditions: time 26.0 hrs
Procedure, shortened: (§3)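 SH-SY5Y cells seeded at 5000 per well and grown 24 h. Pretreated 2 h with compound (2.5 or 10 μM, diluted in DMEM from 10⁻¹ M DMSO stock), then H₂O₂ 200 μM, glutamate 20 mM or aggregated Aβ1-42 15 μM for 24 h. MTT added for 4 h, formazan dissolved in DMSO, absorbance read at 492 nm. Viability relative to untreated control; mean ± SEM, n = 3.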

[9] = Metabolic stability in human liver microsomes assessed as half life at 1 uM measured upto 45 mins in presence of NADPH by LC/MS/MS analysis; format: ADME, Microsome
Procedure, shortened: (§4)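 Human liver microsomes 0.5 mg/mL, compound 1 μM final, NADPH 2 mM, at 37 °C. Reactions stopped at 0, 5, 15, 30 and 45 min with acetonitrile containing imipramine internal standard. LC/MS/MS quantitation relative to 0 min; initial rates used for t1/2 and intrinsic clearance; ketanserin as assay control. Mean of two independent experiments.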

Cholinesterase [10] = target: Cholinesterase (Homo sapiens, UniProt P06276); experiment: Inhibition of human serum BChE using butyrylthiocholine iodide as substrate preincubated for 20 mins followed by substrate addition and measured after 2 mins by DTNB-reagent based Ellman's method
Sequence of Cholinesterase (Homo sapiens, UniProt P06276) (P06276 whole entry): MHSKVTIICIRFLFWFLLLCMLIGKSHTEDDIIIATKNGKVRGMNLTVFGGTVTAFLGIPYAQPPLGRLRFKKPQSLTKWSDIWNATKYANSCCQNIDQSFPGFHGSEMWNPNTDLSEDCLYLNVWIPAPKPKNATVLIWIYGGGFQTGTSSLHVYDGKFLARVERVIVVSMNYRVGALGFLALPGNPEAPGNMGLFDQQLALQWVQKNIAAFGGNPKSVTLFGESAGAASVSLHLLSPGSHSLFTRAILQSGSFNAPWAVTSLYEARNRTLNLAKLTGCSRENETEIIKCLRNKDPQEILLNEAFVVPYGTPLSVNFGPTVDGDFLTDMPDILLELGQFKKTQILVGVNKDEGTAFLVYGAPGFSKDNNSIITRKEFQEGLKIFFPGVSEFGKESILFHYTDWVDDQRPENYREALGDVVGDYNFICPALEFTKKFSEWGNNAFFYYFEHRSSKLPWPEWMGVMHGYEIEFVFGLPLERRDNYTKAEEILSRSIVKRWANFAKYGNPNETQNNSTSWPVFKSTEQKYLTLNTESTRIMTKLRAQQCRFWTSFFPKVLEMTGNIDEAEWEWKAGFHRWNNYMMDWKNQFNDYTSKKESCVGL
Procedure, shortened: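 hBChE at 0.015 units/mL with DTNB in phosphate buffer pH 8.0, preincubated 20 min at room temperature with at least six concentrations (10⁻⁴−10⁻⁹). Butyrylthiocholine iodide (0.075 M solution) added; A412 read after 2 min at 25 °C. IC50 from % activity vs log concentration; triplicates in at least three runs.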

Cholinesterase [11] = target: Cholinesterase (Equus caballus, UniProt P81908); experiment: Inhibition of equine serum BChE using butyrylthiocholine iodide as substrate preincubated for 5 mins followed by substrate addition and measured after 2 mins by DTNB-reagent based Ellman's method
Sequence of Cholinesterase (Equus caballus, UniProt P81908) (P81908 whole entry): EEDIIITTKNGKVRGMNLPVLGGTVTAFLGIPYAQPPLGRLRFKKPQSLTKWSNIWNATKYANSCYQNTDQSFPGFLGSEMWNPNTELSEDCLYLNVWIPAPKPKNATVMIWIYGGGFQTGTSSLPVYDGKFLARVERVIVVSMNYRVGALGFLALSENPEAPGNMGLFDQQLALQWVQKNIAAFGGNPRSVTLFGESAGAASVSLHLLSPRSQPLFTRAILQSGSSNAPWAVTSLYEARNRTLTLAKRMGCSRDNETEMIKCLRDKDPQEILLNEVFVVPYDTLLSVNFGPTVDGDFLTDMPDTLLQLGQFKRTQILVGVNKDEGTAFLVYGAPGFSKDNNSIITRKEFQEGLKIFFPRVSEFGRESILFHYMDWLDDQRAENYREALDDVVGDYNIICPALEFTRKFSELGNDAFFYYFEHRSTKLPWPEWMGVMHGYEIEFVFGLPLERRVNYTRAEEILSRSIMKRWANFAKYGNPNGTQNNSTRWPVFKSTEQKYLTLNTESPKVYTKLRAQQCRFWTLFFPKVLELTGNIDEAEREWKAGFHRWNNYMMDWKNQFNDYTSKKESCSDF

PC-12 [12] = experiment: Cytotoxicity against rat PC-12 cells assessed as survival rate at 10 uM incubated for 24 hrs by MTT assay; format: functional; procedure, shortened: as §1
Mus musculus [13] = experiment: Anti-alzheimer activity in amyloid beta(1 to 42)-induced ICR mouse model of cognitive impairment assessed as reduction in escape latency time at 15 mg/kg, ig administered at days 2 to 14 by Morris water maze test; format: functional
Procedure, shortened: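 Mouse model by icv oligomerized Aβ1-42 (10 μg/mouse, aggregated 24 h at 37 °C in saline) on day 1; 15 mg/kg ig on days 2−14, n = 8. Morris water maze training on days 9−13, probe trial day 14, escape latency and track recorded. Mean SD.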

[14] = Hepatotoxicity in ICR mouse assessed as change in alanine aminotransferase activity at 1 g/kg, ig administered daily for 14 days measured upto 36 hrs post-administration; format: toxicity; conditions: in vivo, po, 1000 mg/kg, 336 h, time 14 day; procedure, shortened: as §2
[15] = Acute toxicity in ICR mouse assessed as animal death at […]; conditions: in vivo, po, 1000 mg/kg, 336 h
HepG2 [16] = experiment: Cytotoxicity against human HepG2 cells assessed as survival rate at 100 uM incubated for 24 hrs by MTT assay; format: functional; procedure, shortened: as §1
[17] = Toxicity in ICR mouse assessed as increase in body weight administered for 14 days and measured daily; conditions: in vivo, 15 mg/kg, 336 h
SH-SY5Y [18] = experiment: Neuroprotective activity against H2O2-induced cytotoxicity in human SH-SY5Y cells pretreated for 2 hrs followed by H2O2 stimulation and measured after 24 hrs by MTT assay; format: functional, cell-based; conditions: dose 2.5-10 µM, time 26.0 hrs; procedure, shortened: as §3
SH-SY5Y [19] = experiment: Neuroprotective activity against glutamate-induced cytotoxicity in human SH-SY5Y cells at 10 uM pretreated for 2 hrs followed by glutamate stimulation and measured after 24 hrs by MTT assay; format: functional, cell-based; conditions: time 26.0 hrs; procedure, shortened: as §3
Mus musculus [20] = experiment: Antialzheimer activity in ICR mouse assessed as reduction in scopolamine-induced cognitive impairment at 30 mg/kg, ig administered for 10 consecutive days by Morris water maze test; format: functional, organism-based; conditions: time 10.0 day
Procedure, shortened: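 Male ICR mice (8−10 weeks, 18−20 g), n = 8 per group. Compound at 15 or 30 mg/kg intragastric in DMSO/saline (10:90), given 30 min before scopolamine 3 mg/kg i.p., for 10 consecutive days; tacrine 15 mg/kg as reference. Morris water maze: 5 days of training, probe trial on day 6 with platform removed. Escape latency and trajectory recorded; mean ± SD.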

[21] = Effective permeability of the compound in pH 7.4 PBS/EtOH (70:30) at 100 ug/ml incubated for 18 hrs by PAMPA-BBB assay; format: ADME; conditions: dose 100 µg/ml, read-out: Peff
Procedure, shortened: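 PAMPA-BBB with porcine brain lipid in dodecane (20 mg/mL) on PVDF filter. Donor holds compound at 100 μg/mL final (from 5 mg/mL DMSO stock) in PBS pH 7.4/EtOH 70:30; acceptor holds the same buffer. Incubated 18 h at 25 °C; donor and acceptor concentrations by UV at five wavelengths. Four wells, at least three runs, nine permeability standards; mean ± SD.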

[22] = Hepatotoxicity in ICR mouse assessed as morphological changes in liver at 1 g/kg, ig administered daily for 14 days analysed after 22 hrs post-administration by hematoxylin and eosin staining based analysis; format: toxicity, tissue-based; conditions: in vivo, po, 1000 mg/kg, 336 h, time 14 day
Procedure, shortened: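 Liver from male mice taken 22 h after compound or vehicle; hematoxylin−eosin staining, viewed at ×100.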

SH-SY5Y [23] = experiment: Neuroprotective activity against amyloid beta (1 to 42)-induced cytotoxicity in human SH-SY5Y cells at 10 uM pretreated for 2 hrs followed by amyloid beta (1 to 42) stimulation and measured after 24 hrs by MTT assay; format: functional, cell-based; conditions: time 26.0 hrs; procedure, shortened: as §3
Mus musculus [24] = experiment: Anti-alzheimer activity in amyloid beta(1 to 42)-induced ICR mouse model of cognitive impairment assessed as simplification of trajectories at 15 mg/kg, ig administered at days 2 to 14 by Morris water maze test; format: functional, organism-based
Procedure, shortened: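 ICR mice, n = 8 per group. Aggregated Aβ1-42 (5 mM DMSO stock incubated 24 h at 37 °C in saline at 2 mg/mL) given 10 μg per mouse icv on day 1; saline icv for sham. Compound 15 mg/kg intragastric on days 2−14; donepezil reference. Morris water maze training days 9−13, probe trial day 14; tracks recorded; mean ± SD.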

BV-2 [25] = experiment: Anti-inflammatory activity against mouse BV-2 cells assessed as blocked of LPS-induced increased ROS production by measuring green fluorescence preincubated for 1 hr by DCFH-DA staining based fluorescence microscopy; format: functional, cell-based
Procedure, shortened: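 BV2 cells seeded at 1 × 10⁴ per well and grown 24 h at 37 °C. Compounds at various concentrations for 1 h, then LPS 2.5 μg/mL for 24 h. Washed in PBS, loaded with DCFH-DA 5 μM (final) for 30 min, washed three times. Intracellular ROS taken as green fluorescence intensity by inverted fluorescence microscopy, exposure fixed at 10.2 ms.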

[26] = Acute toxicity in ICR mouse assessed as abnormal behaviour at 1 g/kg, ig administered […]; conditions: in vivo, po, 1000 mg/kg
Procedure, shortened: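 Single dose of 1 g/kg given intragastrically on day 1 to overnight-fasted mice (15−18 g), suspended in 5% DMSO, 40% PEG 400, 55% saline. Male and female groups (n = 9), with vehicle controls. Death, daily behaviour and body mass followed over the next 2 weeks.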

[27] = Metabolic stability in human liver microsomes assessed as intrinsic clearance at 1 uM measured upto 45 mins in presence of NADPH by LC/MS/MS analysis; format: ADME, Microsome; conditions: read-out: CLH; procedure, shortened: as §4
PC-12 [28] = experiment: Cytotoxicity against rat PC-12 cells assessed as survival rate at 2.5 uM incubated for 24 hrs by MTT assay; format: functional; procedure, shortened: as §1
SH-SY5Y [29] = experiment: Cytotoxicity against human SH-SY5Y cells assessed as survival rate at 2.5 uM incubated for 24 hrs by MTT assay; format: functional; procedure, shortened: as §1

SMILES	Activity (L02) [%]	IC50 (HepG2 [1]) [nM]	Activity (BV-2 [3]) [%]	Activity (Mus musculus [5])	Activity (SH-SY5Y [6]) [%]	Activity [7]	half-life at 1 µM [9] [min]	IC50 (Cholinesterase [10]) [nM]	IC50 (Cholinesterase [11]) [nM]	Activity (PC-12 [12]) [%]	Activity (Mus musculus [13])	Activity [14]	Activity [15]	Activity (HepG2 [16]) [%]	Activity [17]	Activity (Mus musculus [20])	Papp at 18 h, 100 ug/ml [21] [×10⁻⁶ cm/s]	Activity [22]	Activity (Mus musculus [24])	Activity [26]	other results
Cc1ccc2cc(NC(=O)Cn3c(-c4nonc4N)nc4ccccc43)ccc2n1	61.49	17300	59.79																		IC50 (PC-12 [2]): 91500 nM; IC50 (SH-SY5Y [4]): 35100 nM
Nc1nonc1-c1nc2ccccc2n1CC(=O)Nc1cccc([N+](=O)[O-])c1	87.01		94.23	68.67%	82.67	Non-Toxic	47.5	25	31	58.34	Active	Non-Toxic	Non-Toxic	75.46	Toxic	Active	12.4	Non-Toxic	Active	Non-Toxic	Activity (SH-SY5Y [8]): Active; Activity (SH-SY5Y [18]): Dose-Dependent Effect; Activity (SH-SY5Y [19]): Active; Activity (SH-SY5Y [23]): Active; Activity (BV-2 [25]): Active; CLint scaled at 1 µM [27]: 36.6 mL/min/kg
Nc1nonc1-c1nc2ccccc2n1CC(=O)Nc1ccc(Br)c2ccccc12	86.55		55.66	Active	62.37	Non-Toxic	32.2	32	6	52.21	Active	Non-Toxic	Non-Toxic	73.24	Toxic	Active	11.7	Non-Toxic	Active	Non-Toxic	CLint scaled at 1 µM [27]: 54 mL/min/kg
Nc1nonc1-c1nc2ccccc2n1CC(=O)Nc1cccc2ccccc12	73.52	5050	82.9					22	44												Activity (PC-12 [28]): 44.44%; Activity (SH-SY5Y [29]): 40.84%
